In ChEMBL document CHEMBL3407346, “Design, synthesis, and biological evaluation of sulfonyl acrylonitriles as novel inhibitors of cancer metastasis and spread” (J Med Chem, 2015):
pEC50: −log10 of the molar value. Activity calls are given as the source filed them. The calls are words filed in the database; no cut-off is given here.

What was measured:
[1] = system: A2780; test: Cytotoxicity against human A2780 cells co-cultured with human mesothelial cells at 10 uM after 4 hrs by firefly luciferase assay relative to control; assay type: functional
Procedure, shortened: (§1)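 Co-culture of luciferase-transduced cancer cells (puromycin/G418-selected retroviral pLuc) with confluent human mesothelial monolayers. Suspended cancer cells plus 10 µM compound (final) or DMSO were overlaid for 4 h. Non-adherent cells were washed off and surviving adherent cells quantified by firefly luciferase luminescence. Efficacy = treated/DMSO luminescence ratio; mean±SEM, n=3.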

[2] = Cytotoxicity against human BxPC3 cells co-cultured with human mesothelial cells at 10 uM after 4 hrs by firefly luciferase assay relative to control; assay type: functional, BXPC-3; procedure, shortened: as §1
[3] = Cytotoxicity against human SU86 cells co-cultured with human mesothelial cells at 10 uM after 4 hrs by firefly luciferase assay relative to control; assay type: functional; procedure, shortened: as §1
[4] = Cytotoxicity against human SKOV3 cells co-cultured with human mesothelial cells at 10 uM after 4 hrs by firefly luciferase assay relative to control; assay type: functional, SK-OV-3; procedure, shortened: as §1
[5] = system: HT-29; test: Reduction of cellular GSH level in human HT-29 cells incubated for 30 mins followed by co-culturing with human mesothelial cells measured after 5 hrs by […]; assay type: functional, cell-based
[6] = Glutathione reactivity assessed as reduction in detectable GSH level by Ellman's reagent-based assay
Procedure, shortened: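 Glutathione was measured with a commercial kit per the manufacturer's instructions, with TNB production rate proportional to GSH. Cell-free GSH was tested with compounds, and HT-29 luciferase cell lysates were assayed after compound exposure.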

[7] = system: A2780; test: Induction of apoptosis in human A2780 cells assessed as increased cellular levels of cleaved caspase 3 at 5 uM after 4 hrs by immunoblot analysis; assay type: functional, cell-based
Procedure, shortened: (§2)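 A2780 cells were suspended and allowed to adhere for 4 h with DMSO or test compound (5 µM in DMSO). Cells were collected and lysed, lysates normalised for total protein, and cleaved PARP and cleaved caspase 3 detected by immunoblot with actin as loading control. A sulfide analog served as negative control.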

[8] = system: A2780; test: Induction of apoptosis in human A2780 cells assessed as increased cellular levels of cleaved PARP at 5 uM after 4 hrs by immunoblot analysis; assay type: functional, cell-based; procedure, shortened: as §2
[9] = Cytotoxicity against human SKOV3 cells co-cultured with human mesothelial cells after 4 hrs by firefly luciferase assay relative to control; assay type: functional, cell-based; details: SK-OV-3, 4 h
Procedure, shortened: (§3)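 Luciferase-expressing cancer cells in suspension were treated with a series of compound concentrations or DMSO, overlaid on confluent human mesothelial monolayers for 4 h, and washed to remove non-adherent cells. Surviving adherent cells were read by luciferase luminescence relative to vehicle, and EC50 was derived from the concentration series.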

[10] = Cytotoxicity against human BxPC3 cells co-cultured with human mesothelial cells after 4 hrs by firefly luciferase assay relative to control; assay type: functional, cell-based; details: BXPC-3, 4 h; procedure, shortened: as §3
[11] = system: A2780; test: Cytotoxicity against human A2780 cells co-cultured with human mesothelial cells after 4 hrs by firefly luciferase assay relative to control; assay type: functional, cell-based; details: A2780, 4 h; procedure, shortened: as §3
[12] = Cytotoxicity against human SU86 cells co-cultured with human mesothelial cells after 4 hrs by firefly luciferase assay relative to control; assay type: functional, cell-based; procedure, shortened: as §3

Compound	Ratio [1]	Ratio [2]	Ratio [3]	Ratio [4]	further results
CC(C)(C(=O)NCC(F)F)c1ccc(S(=O)(=O)/C=C/C#N)cc1	0.86	0.82	0.81	1.13	–
N#C/C=C/S(=O)(=O)c1ccc(C2(C(=O)NCc3ccc(Cl)cc3)CCOCC2)cc1	0.46	0.3	0.66	0.71	–
CC(C)(C(=O)NC1CCCCC1)c1ccc(S(=O)(=O)/C=C/C#N)cn1	0.16	0.16	0.61	0.58	–
CC(C)(C(=O)NCC#Cc1ccccc1)c1ccc(S(=O)(=O)/C=C/C#N)cc1	0.07	0.14	0.5	0.4	–
CC(C)(C(=O)NCc1ccc(F)cc1)c1ccc(S(=O)(=O)/C=C/C#N)cc1	0.11	0.23	0.18	0.6	Activity [5]: Active; Activity [6]: Active
Cc1cnc(C(C)(C)c2ccc(S(=O)(=O)/C=C/C#N)cc2)o1	0.03	0.09	0.37	0.26	–
CC(C)(C(=O)NCc1cccc(F)c1)c1ccc(S(=O)(=O)/C=C/C#N)cc1	0.05	0.17	0.24	0.3	–
N#C/C=C/S(=O)(=O)c1ccc(C2(C(=O)Nc3ccccc3)CCC2)cc1	0.17	0.12	0.35	0.39	–
COCCOCc1ccc(NC(=O)C(C)(C)c2ccc(S(=O)(=O)/C=C/C#N)cc2)cc1	0.26	0.4	0.66	0.6	–
CC(C)(C)c1ccc(S/C=C/C#N)cc1	–	–	–	–	Activity [7]: inactive; Activity [8]: inactive
CC(C)(C(=O)NCc1ccc(-n2cccn2)cc1)c1ccc(S(=O)(=O)/C=C/C#N)cc1	0.34	0.48	0.49	0.84	–
COc1cccc(CNC(=O)C(C)(C)c2ccc(S(=O)(=O)/C=C/C#N)cc2)c1	0.03	0.09	0.3	0.25	–
CC(C)(c1ccc(S(=O)(=O)/C=C/C#N)cc1)c1nc2ccccc2[nH]1	1.07	1.01	1.04	1.1	–
C/C=C/S(=O)(=O)c1ccc(C(C)(C)C)cc1	–	–	–	–	Activity [5]: inactive; Activity [6]: inactive
CC(C)(C(=O)NCCc1ccccc1)c1ccc(S(=O)(=O)/C=C/C#N)cc1	0.1	0.15	0.29	0.56	–
CC(C)(C(=O)NCc1ccc(S(N)(=O)=O)cc1)c1ccc(S(=O)(=O)/C=C/C#N)cc1	1	1	1.11	0.96	–
C[C@@H](NC(=O)C(C)(C)c1ccc(S(=O)(=O)/C=C/C#N)cc1)c1ccccc1	0.1	0.21	0.21	0.64	–
CC(C)(C(=O)Nc1ccccc1)c1ccc(S(=O)(=O)/C=C/C#N)cc1	0.17	0.22	0.52	0.55	–
CN(Cc1ccc(F)cc1)C(=O)C(C)(C)c1ccc(S(=O)(=O)/C=C/C#N)cc1	0.02	0.11	0.23	0.22	–
CN(Cc1ccccc1)C(=O)C(C)(C)c1ccc(S(=O)(=O)/C=C/C#N)cc1	0.06	0.12	0.24	0.5	Activity [5]: Active; Activity [6]: Active
N#C/C=C/S(=O)(=O)c1ccc(C2(C(=O)NCc3ccc(F)cc3)CC2)cc1	0.06	0.34	0.64	0.43	–

Compound	Ratio [1]	Ratio [2]	Ratio [3]	Ratio [4]	further results
CC(C)(C)c1ccc2cc(S(=O)(=O)/C=C/C#N)ccc2n1	0.04	0.22	0.45	0.35	–
N#C/C=C/S(=O)(=O)c1ccc(C2(C(=O)NC3CCCCC3)CC2)cc1	0.09	0.28	0.34	0.23	–
CC(C)(C)c1cccc(S(=O)(=O)/C=C/C#N)c1	0.1	0.08	0.13	0.35	–
CC(C)(C(=O)N[C@H]1CCCCNC1=O)c1ccc(S(=O)(=O)/C=C/C#N)cc1	0.84	0.82	0.97	0.85	–
CC(C)(C(=O)NCc1ccc(S(C)(=O)=O)cc1)c1ccc(S(=O)(=O)/C=C/C#N)cc1	0.95	0.99	1.09	0.78	–
CC(C)(c1ccc(S(=O)(=O)/C=C/C#N)cc1)c1nnc(Nc2ccccc2)o1	0.22	0.39	0.62	0.65	–
COc1ccccc1CNC(=O)C(C)(C)c1ccc(S(=O)(=O)/C=C/C#N)cc1	0.01	0.07	0.21	0.27	–
C[C@H](NC(=O)C(C)(C)c1ccc(S(=O)(=O)/C=C/C#N)cc1)c1ccccc1	0.13	0.27	0.32	0.67	–
N#C/C=C/S(=O)(=O)c1ccc(C2(C(=O)NC3CCCCC3)CCOCC2)cc1	1.12	0.67	1	0.88	–
CCNc1nnc(C(C)(C)c2ccc(S(=O)(=O)/C=C/C#N)cc2)o1	0.86	1.02	0.96	1.12	–
N#C/C=C/S(=O)(=O)c1ccc(C2(C(=O)Nc3ccccc3)CCOCC2)cc1	0.87	0.85	0.92	0.97	–
Cc1ccc(O)c(NC(=O)COc2ccc(S(=O)(=O)/C=C/C#N)cc2C(C)(C)C)c1	0.05	0.1	0.38	0.24	pEC50 [9]: 5.18; pEC50 [10]: 5.42; pEC50 [11]: 5.62; pEC50 [12]: 5.10
Cc1ccc2oc(COc3ccc(S(=O)(=O)/C=C/C#N)cc3C(C)(C)C)nc2c1	0.09	0.24	0.56	0.36	–
CC(C)(c1ccc(S(=O)(=O)/C=C/C#N)cc1)c1nnc(C2CCCCC2)o1	0.02	0.13	0.27	0.28	–
CC(C)(C)c1cc(S(=O)(=O)/C=C/C#N)ccc1OCC(=O)O	1.05	0.81	0.97	0.92	–
COc1cccc(NC(=O)COc2ccc(S(=O)(=O)/C=C/C#N)cc2C(C)(C)C)c1	0.03	0.17	0.37	0.29	–
N#C/C=C/S(=O)(=O)c1ccc(C2(C(=O)NCc3ccc(Cl)cc3)CCC2)cc1	0.13	0.21	0.36	0.3	–
C=CS(=O)(=O)c1ccc(C(C)(C)C)cc1	–	–	–	–	Activity [5]: inactive; Activity [6]: inactive
CC(C)(C(=O)N1CCCCC1)c1ccc(S(=O)(=O)/C=C/C#N)cc1	0.08	0.25	0.51	0.51	–
CC(C)(C(=O)NCc1ccccc1F)c1ccc(S(=O)(=O)/C=C/C#N)cc1	0.03	0.15	0.2	0.3	–
CC(C)(C)c1cc(S(=O)(=O)/C=C/C#N)ccc1OCC(=O)NCc1ccc(F)cc1	0.02	0.1	0.28	0.23	–
